Laboratory results: ChEMBL document CHEMBL1122124, “Synthesis and immunoadjuvant activities of 2-acetamido-5-O-acetyl-6-O-acyl-2-deoxy-3-O-[(R)-2-propionyl-L-alanyl-D- isoglutamine]-D-glucofuranoses as potential prodrug forms of 6-O-Acyl Derivatives of N-acetylmuramyl dipeptide” (1982)

Columns and labels:
Type in all cases: functional
[1] = species: Mus musculus; assay: Tested for antibody response of mice injected with Bovine serum Albumin(BSA) at 50 ug/dose in experiment 1
Summary of the method: (§1)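 Female ICR/Ha mice, 5–6 weeks old, groups of six, given one subcutaneous injection between the shoulders of 0.25 mL PBS containing 100 μg BSA monomer plus analogue (dissolved or sonicated). Boosted at day 21 with 100 μg BSA alone, bled at day 31. Anti-BSA passive hemagglutination was run on sheep-RBC-adsorbed sera with twofold dilutions on BSA-coated sheep cells. Result is the group geometric mean reciprocal titer.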

[2] = species: Mus musculus; assay: Tested for antibody response of mice injected with Bovine serum Albumin(BSA) at 50 ug/dose in experiment 5
[3] = species: Mus musculus; assay: Tested for antibody response of mice injected with Bovine serum Albumin(BSA) at 5 ug/dose in experiment 1
[4] = species: Mus musculus; assay: Tested for antibody response in mice injected with various Hepatitis B Vaccine at 50 ug/dose in experiment 1
Summary of the method: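 Female 5-week-old ICR mice, groups of 20, injected subcutaneously with 0.5 mL holding 1.25 μg aqueous hepatitis B vaccine (plasma-derived) mixed with 50 μg analogue in PBS (pH 7.5). Controls were aqueous vaccine alone and alum-adsorbed vaccine at 1.25 μg. Mice bled from vena cava at 6 weeks. Anti-HBs measured by radioimmunoassay; geometric mean titer reported as reciprocal serum dilution, plus responder count.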

[5] = species: Mus musculus; assay: Tested for antibody response of mice injected with Bovine serum Albumin(BSA) at 5 ug/dose in experiment 5; summary of the method: as §1
[6] = species: Mus musculus; assay: Tested for antibody response of mice injected with Bovine serum Albumin(BSA) at 5 ug/dose in experiment 6; summary of the method: as §1
[7] = species: Mus musculus; assay: Tested for antibody response of mice injected with Bovine serum Albumin(BSA) at 50 ug/dose in experiment 6
[8] = species: Mus musculus; assay: Tested for antibody response of mice injected with Bovine serum Albumin(BSA) at 50 ug/dose in experiment 4
[9] = species: Mus musculus; assay: Tested for antibody response of mice injected with Bovine serum Albumin(BSA) at 50 ug/dose in experiment 3; summary of the method: as §1
[10] = species: Mus musculus; assay: Tested for antibody response of mice injected with Bovine serum Albumin(BSA) at 50 ug/dose in experiment 2; summary of the method: as §1

SMILES	Geometric mean [1]	Geometric mean [2]	Geometric mean [3]	Geometric mean [4]	Geometric mean [5]	Geometric mean [6]	Geometric mean [7]	Geometric mean [8]	Geometric mean [9]	Geometric mean [10]
CCCCCCCCCCCCCCCCCC(=O)OCC(OC(C)=O)C1OC(O)C(NC(C)=O)C1OC(C)C(=O)N[C@@H](C)C(=O)NC(CCC(=O)O)C(N)=O (stereo not given in full)	1408.52	215.51	28.12	69.6	107.76					
COC1OC(C(O)CO)C(OC(C)C(=O)N[C@@H](C)C(=O)NC(CCC(=O)O)C(N)=O)C1NC(C)=O (stereo not given in full)	10.7		10.7							
CCCCCCCCCCCCCCCCCC(=O)NCC1OC(O)C(NC(C)=O)C(O[C@H](C)C(=O)N[C@@H](C)C(=O)NC(CCC(=O)O)C(N)=O)C1O (stereo not given in full)	<3		<3							
CC(=O)NCC1OC(O)C(NC(C)=O)C(O[C@H](C)C(=O)N[C@@H](C)C(=O)NC(CCC(=O)O)C(N)=O)C1O (stereo not given in full)	7.78		6.17							
CC(=O)NC1C(O)OC(COC(C)=O)C(OC(C)=O)C1O[C@H](C)C(=O)N[C@@H](C)C(=O)NC(CCC(=O)O)C(N)=O (stereo not given in full)	384		4.36							
CCCCCCCCCCCCCCCCCCCCCC(=O)OC(C)(C)C(=O)OCC1OC(O)C(NC(C)=O)C(O[C@H](C)C(=O)N[C@@H](C)C(=O)NC(CCC(=O)O)C(N)=O)C1O (stereo not given in full)	768		431			823.12	716.57			
CCCCCCCCCCCCCCCCCCCCCC(=O)OC(C)(C)C(=O)OCC(OC(C)=O)C1OC(O)C(NC(C)=O)C1OC(C)C(=O)N[C@@H](C)C(=O)NC(CCC(=O)O)C(N)=O (stereo not given in full)	215.51		543.06	303.6						
CCCCCCCCCCCCCCCCCC(=O)OCC1OC(O)C(NC(C)=O)C(O[C@H](C)C(=O)N[C@@H](C)C(=O)NC(CCC(=O)O)C(N)=O)C1O (stereo not given in full)	995.97		271.53							
CC(=O)NC1C(O)OC(C(COC(C)=O)OC(C)=O)C1OC(C)C(=O)N[C@@H](C)C(=O)NC(CCC(=O)O)C(N)=O (stereo not given in full)	271.53		31.12	38.1		13.08	113.49			
CC(=O)N[C@H]1C(O)O[C@H](CO)[C@@H](O)[C@@H]1O[C@H](C)C(=O)N[C@@H](C)C(=O)N[C@H](CCC(=O)O)C(N)=O (stereo not given in full) [MURAMYL DIPEPTIDE]	592.21	28.26	28.12		<3		179.14	1536	241.9	215.51
